Experimental data published in ChEMBL document CHEMBL3860103, “Antibacterial and Antibiofilm Activity of Cationic Small Molecules with Spatial Positioning of Hydrophobicity: An in Vitro and in Vivo Evaluation” (J Med Chem, 2016).
Activity calls are given as the source filed them. The calls are words filed in the database; no cut-off is given here.

How the values were obtained:
[1] = test system: Staphylococcus aureus; assay: Antibacterial activity against Staphylococcus aureus incubated for 24 hrs; assay type: functional
How it was run: (§1)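 Broth microdilution: 6 h cultures diluted to ~10^5 CFU/mL in medium; compounds 2-fold serially diluted in water, mixed 1:3 with bacterial suspension. Incubated 24 h, 37 °C; OD600 read. MIC = concentration with OD similar to medium-only control. Triplicate wells, experiments repeated at least twice.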

[2] = test system: Staphylococcus aureus; assay: Antibacterial activity against methicillin-resistant Staphylococcus aureus incubated for 24 hrs; assay type: functional
How it was run: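 MRSA (ATCC 33591) from a 6 h culture (~10^9 CFU/mL), diluted to ~10^5 CFU/mL in medium. Compounds in water, 2-fold serial dilutions, combined with the bacteria at 1:3 by volume and incubated 24 h at 37 °C. OD600 read. MIC is the lowest concentration whose OD matches the media-only control. Triplicate wells; experiments repeated at least twice.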

[3] = test system: Escherichia coli; assay: Antibacterial activity against Escherichia coli incubated for 24 hrs; assay type: functional; how it was run: as §1
[4] = Induction of hemolysis in human RBC incubated for 1 hr; assay type: cell-based, Erythrocyte; conditions: red blood cells
How it was run: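 Washed human RBCs from heparinized blood, 5 vol% in PBS, mixed 3:1 with serially diluted compounds; 1 h at 37 °C. Centrifuged; supernatant A540 read. Hemolysis % = (A−A0)/(Atotal−A0)×100, with water as 0% and 0.1 vol% Triton X-100 as full lysis.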

[5] = Selectivity index, ratio of HC50 for induction of hemolysis in human RBC to MIC for Escherichia coli
[6] = test system: Escherichia coli; assay: Induction of membrane depolarization in Escherichia coli at 32 ug/ml after 0 to 20 mins by […] dye based assay; assay type: functional
How it was run: (§2)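 Membrane-potential dye DiSC3(5) taken up by S. aureus or E. coli; depolarization followed as rise in dye fluorescence after adding compounds at 32 µg/mL.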

[7] = test system: Escherichia coli; assay: Induction of membrane permeabilization in Escherichia coli at 32 ug/ml after 0 to 20 mins by propidium iodide dye based assay; assay type: functional
How it was run: (§3)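 Membrane permeabilization of S. aureus or E. coli followed as increase in propidium iodide fluorescence after adding compounds at 32 µg/mL.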

[8] = test system: Staphylococcus aureus; assay: Induction of membrane depolarization in Staphylococcus aureus at 32 ug/ml after 0 to 20 mins by […] dye based assay; assay type: functional; how it was run: as §2
[9] = Selectivity index, ratio of HC50 for induction of hemolysis in human RBC to MIC for Staphylococcus aureus
[10] = test system: Staphylococcus aureus; assay: Induction of membrane permeabilization in Staphylococcus aureus at 32 ug/ml after 0 to 20 mins by propidium iodide dye based assay; assay type: functional; how it was run: as §3
[11] = test system: Staphylococcus aureus; assay: Induction of biofilm disruption in Staphylococcus aureus after 24 hrs by confocal laser-scanning microscopy; assay type: functional
How it was run: (§4)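 Biofilms grown on glass coverslips from ~10^5 CFU/mL: S. aureus in nutrient medium + 1% glucose + 1% NaCl, 24 h; E. coli in M9 + 0.5% glycerol + 0.02% casamino acid, 72 h; stationary, 37 °C. After PBS wash, treated 24 h at 37 °C with 32 µg/mL in the same medium; media-only control. Stained with SYTO 9 (5 µM), imaged by confocal microscopy.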

[12] = test system: Escherichia coli; assay: Induction of biofilm disruption in Escherichia coli after 24 hrs by confocal laser-scanning microscopy; assay type: functional; how it was run: as §4
[13] = Toxicity in HEK293 cells assessed as partial induction of cell death at 32 ug/ml incubated for 24 hrs by calcein AM and propidium iodide dye based fluorescence microscopy; conditions: human, hek293, 24 h
How it was run: (§5)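 HEK 293 cells seeded ~10^4 cells/well, treated with compounds for 24 h (16, 32 or 64 µg/mL); 0.1% Triton X positive, untreated negative control. Stained with calcein AM (2 µM) and PI (4.5 µM) 15 min at 37 °C, 5% CO2; imaged by fluorescence microscopy, 20X objective.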

[14] = Toxicity in HEK293 cells assessed as induction of cell death at 64 ug/ml incubated for 24 hrs by calcein AM and propidium iodide dye based fluorescence microscopy; conditions: human, hek293, 24 h; how it was run: as §5
[15] = Toxicity in HEK293 cells assessed as cell density level at 16 ug/ml incubated for 24 hrs by calcein AM and propidium iodide dye based fluorescence microscopy; conditions: human, hek293, 24 h; how it was run: as §5
[16] = test system: Staphylococcus aureus; assay: Antibacterial activity against Staphylococcus aureus infected in BALB/c mouse model of superficial skin infection and biofilm formation assessed as reduction in bacterial load in skin at 40 mg/kg applied topically once daily for 4 days and measured 18 hrs after last dose by FEI field emission scanning electron microscopy relative to un-treated control; assay type: functional, organism-based
How it was run: (§6)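 Female BALB/c mice (6–8 weeks, 18–22 g) made neutropenic with cyclophosphamide i.p. (150 mg/kg, then 100 mg/kg 3 days later), anesthetized, backs shaved, wounded and infected with MRSA ATCC 33591. After 24 h biofilm formation, 40 mg/kg applied topically to wound once daily for 4 days (n = 5/group; untreated control). Skin collected 18 h after last dose for CFU/g; portions formalin-fixed for SEM.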

[17] = test system: Staphylococcus aureus; assay: Antibacterial activity against Staphylococcus aureus infected in BALB/c mouse model of superficial skin infection and biofilm formation assessed as reduction in bacterial load in skin at 40 mg/kg applied topically once daily for 4 days and measured 18 hrs after last dose; assay type: functional; how it was run: as §6

Compound	MIC [1] [µg/mL]	MIC [2] [µg/mL]	MIC [3] [µg/mL]	HC50 at 1 h [4] [µg/mL]	other results
CCCCCCCCNC(=O)C[N+](C)(C)CC[N+](C)(C)CC(=O)NCCCCCCCC.[Br-].[Br-]	2	3.9	8	350	
CCCCCCCCCCNC(=O)C[N+](C)(C)CC[N+](C)(C)CC(=O)NCCCCCCCCCC.[Br-].[Br-]	2	2	4	65	Selectivity Index [5]: 16; Activity [6]: Active; Activity [7]: Active; Activity [8]: Active; Selectivity Index [9]: 32; Activity [10]: Active
CCCCCCNC(=O)C[N+](C)(C)CCCC[N+](C)(C)CC(=O)NCCCCCC.[Br-].[Br-]	62.5	125	125	> 1000	
CCCCCCCCNC(=O)C[N+](C)(C)CCCC[N+](C)(C)CC(=O)NCCCCCCCC.[Br-].[Br-]	2	3.9	8	310	
CCCCCCCCCC[N+](C)(C)CCCCCCCCCC					MBEC [11]: Active; MBEC [12]: Active
CCCCCCNC(=O)C[N+](C)(C)CCCCCC[N+](C)(C)CC(=O)NCCCCCC.[Br-].[Br-]	62.5	125	125	> 1000	
CCCCCCCCNC(=O)C[N+](C)(C)CCCCCC[N+](C)(C)CC(=O)NCCCCCCCC.[Br-].[Br-]	2	4	6	300	Selectivity Index [5]: 50; Activity [6]: Active; Activity [7]: Active; Activity [8]: Active; Selectivity Index [9]: 150; Activity [10]: Active
CCCCCCCCNC(=O)C[N+](C)(C)CCCCCCCC[N+](C)(C)CC(=O)NCCCCCCCC.[Br-].[Br-]	1	2	2	212	Activity [13]: Toxic; Selectivity Index [5]: 106; Activity [6]: Active; Activity [7]: Active; Activity [8]: Active; Selectivity Index [9]: 182; Activity [14]: Toxic; Activity [10]: Active; Activity [15]: Toxic
CCCCCCNC(=O)C[N+](C)(C)CCCCCCCCCC[N+](C)(C)CC(=O)NCCCCCC.[Br-].[Br-]	4	4	6	> 1000	Selectivity Index [5]: 207; Activity [6]: Active; Activity [7]: Active; Activity [8]: Active; Selectivity Index [9]: 310; Activity [10]: Active
CCCCCCCCNC(=O)C[N+](C)(C)CCCCCCCCCC[N+](C)(C)CC(=O)NCCCCCCCC.[Br-].[Br-]	1	2	1	100	
CCCCCCNC(=O)C[N+](C)(C)CC[N+](C)(C)CC(=O)NCCCCCC.[Br-].[Br-]	125	250	250	> 1000	
CCCCCCCCCCNC(=O)C[N+](C)(C)CCCCCCCC[N+](C)(C)CC(=O)NCCCCCCCCCC.[Br-].[Br-]	2	2	4	55	
CCCCCCCCCCNC(=O)C[N+](C)(C)CCCCCC[N+](C)(C)CC(=O)NCCCCCCCCCC.[Br-].[Br-]	2	2	2	58	
CCCCCCCCCCNC(=O)C[N+](C)(C)CCCCCCCCCCCC[N+](C)(C)CC(=O)NCCCCCCCCCC.[Br-].[Br-]	31	62	500	50	
CCCCCCCCNC(=O)C[N+](C)(C)CCCCCCCCCCCC[N+](C)(C)CC(=O)NCCCCCCCC.[Br-].[Br-]	1	1	2	65	
CCCCCCNC(=O)C[N+](C)(C)CCCCCCCC[N+](C)(C)CC(=O)NCCCCCC.[Br-].[Br-]	16	31	31	> 1000	
N,N,N-trimethylhexadecan-1-aminium bromide					MBEC [11]: Active; MBEC [12]: Active
CCCCCCCCCCCCCC[N+](C)(C)Cc1ccccc1					MBEC [11]: Active; MBEC [12]: Active
CCCCCCCCCCNC(=O)C[N+](C)(C)CCCCCCCCCC[N+](C)(C)CC(=O)NCCCCCCCCCC.[Br-].[Br-]	4	4	8	55	
CC(=O)O[C@H]1C[C@@]2(C)[C@@H](C[C@@H](O)[C@H]3[C@@]4(C)CC[C@@H](O)[C@@H](C)[C@@H]4CC[C@@]32C)/C1=C(\CCC=C(C)C)C(=O)O [FUSIDIC ACID]					Activity [16]: Active; Activity [17]: 2.2 log10CFU/g
